Assay results from ChEMBL document CHEMBL4261600 (Eur J Med Chem, 2018).

Columns and labels:
[1] = biological target: CDK9/Cyclin K (Homo sapiens, UniProt P50750); test: Inhibition of CDK9/Cyclin K (unknown origin) using PDKtide as substrate incubated at 37 degreeC for 1 hr followed by incubation at room temperature for 5 mins by ADP-Glo reagent based luminescence assay; assay type: protein-complex assay
[2] = AUC (0 to t) in Sprague-Dawley rat at 20 mg/kg, po by LC-MS/MS analysis; assay type: ADME, organism-based; conditions: in vivo
How it was run: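 Non-compartmental PK. Male SD rats 190-210 g, mice and beagle dogs acclimatized one week, fasted 12 h with water, split into iv and po groups (mice 48, rats 6, dogs 6). iv 3/3/2 mg/kg (mice/rats/dogs); po 10/20/10 mg/kg; vehicle DMSO in 5% glucose water. Blood at 2 or 5 to 720 min; plasma protein-precipitated with methanol, caffeine internal standard, LC-MS/MS.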

[3] = MRT (0 to t) in beagle dog at 2 mg/kg, iv by LC-MS/MS analysis; assay type: ADME, organism-based, Canis lupus familiaris; conditions: in vivo
[4] = biological target: 5'-AMP-activated protein kinase catalytic subunit alpha-2 (Homo sapiens) (UniProt P54646); test: Binding affinity to wild-type human partial length AMPK alpha2 (M1 to E306 residues) expressed in bacterial expression system assessed as remaining unbound target protein level at 1000 nM by Kinomescan method relative to control
Sequence of 5'-AMP-activated protein kinase catalytic subunit alpha-2 (Homo sapiens) (P54646 whole entry, looked up, the tested form may be a part): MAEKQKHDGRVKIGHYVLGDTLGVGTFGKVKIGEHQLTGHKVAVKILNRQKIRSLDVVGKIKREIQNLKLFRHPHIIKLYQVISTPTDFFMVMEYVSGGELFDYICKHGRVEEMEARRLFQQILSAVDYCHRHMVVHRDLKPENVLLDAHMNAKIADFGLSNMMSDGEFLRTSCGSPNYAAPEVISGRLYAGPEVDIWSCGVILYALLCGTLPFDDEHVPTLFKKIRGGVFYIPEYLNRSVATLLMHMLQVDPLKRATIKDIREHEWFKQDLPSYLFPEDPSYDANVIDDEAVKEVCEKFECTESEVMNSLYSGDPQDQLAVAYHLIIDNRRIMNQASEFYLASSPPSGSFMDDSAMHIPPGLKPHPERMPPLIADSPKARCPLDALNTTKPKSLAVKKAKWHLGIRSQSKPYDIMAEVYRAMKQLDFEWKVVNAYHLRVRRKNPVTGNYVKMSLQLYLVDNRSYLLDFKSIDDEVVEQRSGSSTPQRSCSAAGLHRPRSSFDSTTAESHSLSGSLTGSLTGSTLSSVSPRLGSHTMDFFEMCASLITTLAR
How it was run: (§1)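 Profiled in a KINOMEscan binding panel with the inhibitor at a single concentration of 1 μM. Binding to each kinase was read out as percent of control, relative to a DMSO control. Strong binders were defined as those with a percent control value below 1.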

[5] = biological target: Casein kinase I isoform alpha-like (Homo sapiens) (UniProt Q8N752); test: Binding affinity to wild-type human full length CSNK1A1L (M1 to N337 residues) expressed in bacterial expression system assessed as remaining unbound target protein level at 1000 nM by Kinomescan method relative to control
Sequence of Casein kinase I isoform alpha-like (Homo sapiens) (Q8N752 whole entry, the tested form may be a part, canonical isoform): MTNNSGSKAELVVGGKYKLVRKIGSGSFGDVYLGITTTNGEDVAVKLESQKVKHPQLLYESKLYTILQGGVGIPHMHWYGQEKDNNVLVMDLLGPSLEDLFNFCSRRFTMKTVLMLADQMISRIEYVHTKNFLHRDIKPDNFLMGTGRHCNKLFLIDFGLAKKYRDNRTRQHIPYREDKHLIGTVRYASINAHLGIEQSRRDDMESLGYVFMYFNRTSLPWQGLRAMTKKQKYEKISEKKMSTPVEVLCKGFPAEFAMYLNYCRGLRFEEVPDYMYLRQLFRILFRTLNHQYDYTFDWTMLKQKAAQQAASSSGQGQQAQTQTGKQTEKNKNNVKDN
How it was run: (§2)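 Single-point competition binding screen across a panel of 468 kinases and mutants, with the inhibitor at 1 μM. Binding is read out as percent of a DMSO control, and targets below 1 percent control were classed as strong binders.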

[6] = system: Epidermal growth factor receptor (Homo sapiens), P00533 [G719S]; test: Binding affinity to human partial length EGFR G719S mutant (R669 to V1011 residues) expressed in bacterial expression system assessed as remaining unbound target protein level at 1000 nM by Kinomescan method relative to control
How it was run: (§3)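 KINOMEscan competition-binding profiling across the panel of 468 kinases and mutants, with inhibitor tested at 1 μM. Binding is expressed as percent of control, with DMSO as the reference control.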

[7] = biological target: Ephrin type-A receptor 4 (Homo sapiens) (UniProt P54764); test: Binding affinity to wild-type human partial length EPHA4 (T601 to R897 residues) expressed in bacterial expression system assessed as remaining unbound target protein level at 1000 nM by Kinomescan method relative to control
[8] = biological target: Tyrosine-protein kinase FRK (Homo sapiens) (UniProt P42685); test: Binding affinity to wild-type human partial length FRK (A215 to F503 residues) expressed in bacterial expression system assessed as remaining unbound target protein level at 1000 nM by Kinomescan method relative to control
Sequence of Tyrosine-protein kinase FRK (Homo sapiens) (P42685 whole entry, the tested form may be a part): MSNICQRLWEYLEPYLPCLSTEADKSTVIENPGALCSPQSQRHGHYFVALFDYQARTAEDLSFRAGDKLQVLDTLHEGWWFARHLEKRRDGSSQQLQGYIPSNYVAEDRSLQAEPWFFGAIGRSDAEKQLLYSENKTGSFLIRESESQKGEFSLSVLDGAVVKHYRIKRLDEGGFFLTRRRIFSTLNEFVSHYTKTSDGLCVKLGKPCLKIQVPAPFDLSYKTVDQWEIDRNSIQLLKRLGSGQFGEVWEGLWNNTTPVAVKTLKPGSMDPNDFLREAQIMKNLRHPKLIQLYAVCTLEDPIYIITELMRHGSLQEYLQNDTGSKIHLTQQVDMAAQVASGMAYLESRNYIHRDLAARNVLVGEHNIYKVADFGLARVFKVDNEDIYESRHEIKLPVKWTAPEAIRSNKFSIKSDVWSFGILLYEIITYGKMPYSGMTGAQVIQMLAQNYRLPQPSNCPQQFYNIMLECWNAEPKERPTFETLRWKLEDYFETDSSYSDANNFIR

[9] = biological target: Dual specificity mitogen-activated protein kinase kinase 3 (Homo sapiens) (UniProt P46734); test: Binding affinity to wild-type human full length MEK3 (M1 to S318 residues) expressed in mammalian expression system assessed as remaining unbound target protein level at 1000 nM by Kinomescan method relative to control
Sequence of Dual specificity mitogen-activated protein kinase kinase 3 (Homo sapiens) (P46734 whole entry, the tested form may be a part): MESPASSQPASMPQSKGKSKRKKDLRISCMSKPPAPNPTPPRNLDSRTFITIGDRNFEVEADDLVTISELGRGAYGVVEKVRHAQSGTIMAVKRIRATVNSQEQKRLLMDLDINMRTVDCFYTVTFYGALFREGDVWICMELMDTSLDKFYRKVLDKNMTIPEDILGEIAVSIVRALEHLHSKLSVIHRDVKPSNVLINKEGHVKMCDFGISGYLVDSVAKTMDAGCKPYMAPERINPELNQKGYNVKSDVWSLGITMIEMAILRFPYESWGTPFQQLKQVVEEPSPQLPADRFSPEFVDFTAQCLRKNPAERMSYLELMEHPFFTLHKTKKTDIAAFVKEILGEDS
How it was run: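 KINOMEscan competition binding profile across a panel of 468 kinases and mutants, with the inhibitor tested at a single concentration of 1 μM. Binding is reported as percent of control, meaning signal relative to a DMSO control.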

[10] = biological target: Serine/threonine-protein kinase Nek7 (Homo sapiens) (UniProt Q8TDX7); test: Binding affinity to wild-type human full length NEK7 (M1 to S302 residues) expressed in bacterial expression system assessed as remaining unbound target protein level at 1000 nM by Kinomescan method relative to control; how it was run: as §2
Sequence of Serine/threonine-protein kinase Nek7 (Homo sapiens) (Q8TDX7 whole entry, looked up, the tested form may be a part): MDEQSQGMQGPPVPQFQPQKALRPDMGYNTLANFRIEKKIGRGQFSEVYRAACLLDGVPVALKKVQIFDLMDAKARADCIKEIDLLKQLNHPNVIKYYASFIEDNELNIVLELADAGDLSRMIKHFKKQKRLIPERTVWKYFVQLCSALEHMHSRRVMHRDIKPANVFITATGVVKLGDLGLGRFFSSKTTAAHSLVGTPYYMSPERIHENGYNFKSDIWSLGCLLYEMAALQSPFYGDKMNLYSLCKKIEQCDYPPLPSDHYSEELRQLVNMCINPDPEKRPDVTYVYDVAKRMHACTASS

[11] = biological target: Calcium-dependent protein kinase 1 (Plasmodium falciparum) (UniProt P62344); test: Binding affinity to wild-type Plasmodium falciparum full length CDPK1 (M1 to S524 residues) expressed in mammalian expression system assessed as remaining unbound target protein level at 1000 nM by Kinomescan method relative to control
How it was run: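 KINOMEscan competitive binding profile at 1 μM inhibitor. Remaining target binding reported as percent of DMSO control.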

[12] = system: Phosphatidylinositol 4,5-bisphosphate 3-kinase catalytic subunit alpha isoform (Homo sapiens), P42336 [H1047L]; test: Binding affinity to human partial length PIK3CA H1047L mutant (R108 to N1068 residues) expressed in mammalian expression system assessed as remaining unbound target protein level at 1000 nM by Kinomescan method relative to control; how it was run: as §3
[13] = biological target: Phosphatidylinositol 4,5-bisphosphate 3-kinase catalytic subunit gamma isoform (Homo sapiens) (UniProt P48736); test: Binding affinity to wild-type human partial length PIK3CG (S144 to A1102 residues) expressed in mammalian expression system assessed as remaining unbound target protein level at 1000 nM by Kinomescan method relative to control
[14] = biological target: Phosphatidylinositol 4-kinase beta (Homo sapiens) (UniProt Q9UBF8); test: Binding affinity to wild-type human full length PIK4CB (M1 to M828 residues) expressed in mammalian expression system assessed as remaining unbound target protein level at 1000 nM by Kinomescan method relative to control; how it was run: as §1
Sequence of Phosphatidylinositol 4-kinase beta (Homo sapiens) (Q9UBF8 2-816 limits assumed): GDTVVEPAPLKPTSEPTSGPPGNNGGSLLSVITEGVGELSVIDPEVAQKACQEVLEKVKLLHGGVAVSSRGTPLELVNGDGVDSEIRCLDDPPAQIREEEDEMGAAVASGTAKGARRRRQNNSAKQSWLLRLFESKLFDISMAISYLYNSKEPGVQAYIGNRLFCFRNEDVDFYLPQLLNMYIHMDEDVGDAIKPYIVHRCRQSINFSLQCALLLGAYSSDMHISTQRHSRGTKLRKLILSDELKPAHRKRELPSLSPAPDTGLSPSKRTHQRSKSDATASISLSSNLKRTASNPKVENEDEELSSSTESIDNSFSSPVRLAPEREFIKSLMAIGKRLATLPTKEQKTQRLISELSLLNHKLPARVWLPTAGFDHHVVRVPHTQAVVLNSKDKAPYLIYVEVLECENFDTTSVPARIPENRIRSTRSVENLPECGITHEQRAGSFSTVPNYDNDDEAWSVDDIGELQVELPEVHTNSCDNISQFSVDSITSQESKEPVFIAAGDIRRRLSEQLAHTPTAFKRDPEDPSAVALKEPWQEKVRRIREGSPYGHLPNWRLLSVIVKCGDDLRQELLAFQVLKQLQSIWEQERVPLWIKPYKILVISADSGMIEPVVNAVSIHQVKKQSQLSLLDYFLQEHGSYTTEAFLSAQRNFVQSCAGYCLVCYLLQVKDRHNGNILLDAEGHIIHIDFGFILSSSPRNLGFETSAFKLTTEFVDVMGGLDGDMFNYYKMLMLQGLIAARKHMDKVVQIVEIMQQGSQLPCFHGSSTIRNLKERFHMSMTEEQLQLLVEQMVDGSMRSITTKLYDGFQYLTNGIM

[15] = biological target: cAMP-dependent protein kinase catalytic subunit alpha (Homo sapiens) (UniProt P17612); test: Binding affinity to wild-type human partial length PKAC-alpha (G10 to F351 residues) expressed in bacterial expression system assessed as remaining unbound target protein level at 1000 nM by Kinomescan method relative to control
[16] = biological target: Ribosomal protein S6 kinase alpha-6 (Homo sapiens) (UniProt Q9UK32); test: Binding affinity to wild-type human partial length N-terminal RSK4 kinase domain 1 (M1 to E397 residues) expressed in mammalian expression system assessed as remaining unbound target protein level at 1000 nM by Kinomescan method relative to control
How it was run: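 KINOMEscan binding panel of 468 kinases/mutants. Inhibitor was tested at a single concentration of 1 μM. Binding is reported as percent of control, defined relative to a DMSO control.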

[17] = biological target: Serine/threonine-protein kinase Sgk3 (Homo sapiens) (UniProt Q96BR1); test: Binding affinity to wild-type human partial length SGK3 (M119 to L496 residues) expressed in mammalian expression system assessed as remaining unbound target protein level at 1000 nM by Kinomescan method relative to control
Sequence of Serine/threonine-protein kinase Sgk3 (Homo sapiens) (Q96BR1 whole entry, the tested form may be a part): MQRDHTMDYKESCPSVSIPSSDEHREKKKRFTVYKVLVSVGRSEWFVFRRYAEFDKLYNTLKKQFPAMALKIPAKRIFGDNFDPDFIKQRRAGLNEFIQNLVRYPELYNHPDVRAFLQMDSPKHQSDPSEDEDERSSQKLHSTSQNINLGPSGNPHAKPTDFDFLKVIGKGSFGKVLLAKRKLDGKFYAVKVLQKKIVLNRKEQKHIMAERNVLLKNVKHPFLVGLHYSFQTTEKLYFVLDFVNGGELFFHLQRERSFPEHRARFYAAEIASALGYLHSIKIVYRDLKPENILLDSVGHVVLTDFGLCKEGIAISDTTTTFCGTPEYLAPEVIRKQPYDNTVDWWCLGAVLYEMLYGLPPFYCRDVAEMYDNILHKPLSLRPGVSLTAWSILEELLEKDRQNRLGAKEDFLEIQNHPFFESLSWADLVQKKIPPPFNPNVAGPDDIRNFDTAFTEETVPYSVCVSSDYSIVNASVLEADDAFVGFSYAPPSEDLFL

[18] = biological target: Proto-oncogene tyrosine-protein kinase Src (Homo sapiens) (UniProt P12931); test: Binding affinity to wild-type human partial length SRC (L240 to L536 residues) expressed in bacterial expression system assessed as remaining unbound target protein level at 1000 nM by Kinomescan method relative to control
Sequence of Proto-oncogene tyrosine-protein kinase Src (Homo sapiens) (P12931 2-536 limits assumed): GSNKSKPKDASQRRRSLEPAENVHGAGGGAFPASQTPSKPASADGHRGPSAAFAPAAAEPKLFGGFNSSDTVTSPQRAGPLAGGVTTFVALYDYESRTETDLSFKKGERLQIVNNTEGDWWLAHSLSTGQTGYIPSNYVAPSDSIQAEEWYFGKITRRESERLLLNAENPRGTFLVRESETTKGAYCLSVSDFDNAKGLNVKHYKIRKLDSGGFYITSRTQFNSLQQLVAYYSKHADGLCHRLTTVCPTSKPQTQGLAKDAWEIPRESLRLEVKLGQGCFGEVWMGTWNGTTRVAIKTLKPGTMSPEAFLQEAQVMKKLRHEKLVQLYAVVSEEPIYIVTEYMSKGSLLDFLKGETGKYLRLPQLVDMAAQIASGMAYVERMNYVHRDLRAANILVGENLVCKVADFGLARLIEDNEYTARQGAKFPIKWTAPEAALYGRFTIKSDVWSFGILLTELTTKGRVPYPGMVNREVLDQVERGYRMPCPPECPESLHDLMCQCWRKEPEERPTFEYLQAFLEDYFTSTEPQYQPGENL

[19] = species on record: Homo sapiens; test: Selectivity ratio of IC50 for recombinant full length His/GST-tagged human CDK5/p25 to IC50 for recombinant full length His-tagged human CDK9/CyclinT1

Sequence of CDK9/Cyclin K (P50750 whole entry): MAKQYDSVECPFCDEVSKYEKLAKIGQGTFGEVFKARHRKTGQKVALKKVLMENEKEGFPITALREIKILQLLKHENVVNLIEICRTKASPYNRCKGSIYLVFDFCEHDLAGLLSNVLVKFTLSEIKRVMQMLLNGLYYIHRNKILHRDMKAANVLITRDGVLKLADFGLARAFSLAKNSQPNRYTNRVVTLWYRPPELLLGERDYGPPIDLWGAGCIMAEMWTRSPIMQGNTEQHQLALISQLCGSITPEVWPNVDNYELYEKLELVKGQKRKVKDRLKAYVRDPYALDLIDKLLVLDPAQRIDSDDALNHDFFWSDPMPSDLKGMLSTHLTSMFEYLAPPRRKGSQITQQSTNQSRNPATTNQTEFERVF
Sequence of CDK9/Cyclin K (O75909 whole entry, further chain): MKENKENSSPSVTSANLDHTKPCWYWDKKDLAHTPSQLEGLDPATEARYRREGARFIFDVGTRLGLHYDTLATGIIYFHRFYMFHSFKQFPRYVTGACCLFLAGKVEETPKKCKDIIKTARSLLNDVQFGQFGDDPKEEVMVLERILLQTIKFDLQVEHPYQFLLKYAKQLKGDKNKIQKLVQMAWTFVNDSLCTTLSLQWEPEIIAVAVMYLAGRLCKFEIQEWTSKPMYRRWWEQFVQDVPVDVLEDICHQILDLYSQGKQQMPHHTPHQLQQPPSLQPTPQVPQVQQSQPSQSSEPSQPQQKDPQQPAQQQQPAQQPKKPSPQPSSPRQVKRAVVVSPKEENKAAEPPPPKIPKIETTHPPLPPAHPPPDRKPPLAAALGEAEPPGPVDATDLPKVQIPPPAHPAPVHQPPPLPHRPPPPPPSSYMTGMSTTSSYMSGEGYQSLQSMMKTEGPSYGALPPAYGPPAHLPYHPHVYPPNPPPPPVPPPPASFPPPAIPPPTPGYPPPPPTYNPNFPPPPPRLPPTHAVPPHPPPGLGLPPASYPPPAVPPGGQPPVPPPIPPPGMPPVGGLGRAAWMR

COCCN[C@H]1CC[C@H](Nc2cc(-c3csc(NCC4(C#N)CCOCC4)n3)c(Cl)cn2)CC1
IC50 [1]: 6 nM | AUC(0-t) [2]: 1780 ng·h/mL | MRT last [3]: 9.36 h | Activity [4]: 100% | Activity [5]: 96% | Activity [6]: 82% | Activity [7]: 96% | Activity [8]: 96% | Activity [9]: 86% | Activity [10]: 83% | Activity [11]: 77% | Activity [12]: 100% | Activity [13]: 99% | Activity [14]: 100% | Activity [15]: 87% | Activity [16]: 94% | Activity [17]: 100% | Activity [18]: 89% | Ratio IC50 [19]: > 1000
